# A selection: hits, their analogues and other compounds. The true share with any hit is near 3.5%.
# STAT1 act – activators of IFN-gamma induced STAT1 signaling; NIH 3T3 STAT1-luciferase reporter, luminescence; 100% = IFN-gamma alone, no compound; activation (% of control), % at 5.5 µM; 200,000 compounds, 2.6% hits; AID 932;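 active means activation above the screen-wide mean activation plus 3 SD, cut at about 130% in these data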;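 further: raw ratio to IFN-gamma control signal so 100% means no change and 0% no light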
# NF-kB expr up – NF-kB expression increase, human neuronal cells; 190,000 compounds, 1.6% hits; NF-kB reporter expression; hits give high values; AID 1239; fold change at 12.5 µM; in the data active means fold change above about 3.3
# FLuc inh counter – counter-screen for luciferase assay inhibitors: firefly luciferase inhibition; inhibition, % at 10 µM; 200,000 compounds, 1.5% hits; ATPLite firefly luciferase biochemical luminescence, 10 min;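 active means inhibition above about 50% when tested at 10 µM, limit read from the data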
# Target sequence (P08659 whole entry, looked up): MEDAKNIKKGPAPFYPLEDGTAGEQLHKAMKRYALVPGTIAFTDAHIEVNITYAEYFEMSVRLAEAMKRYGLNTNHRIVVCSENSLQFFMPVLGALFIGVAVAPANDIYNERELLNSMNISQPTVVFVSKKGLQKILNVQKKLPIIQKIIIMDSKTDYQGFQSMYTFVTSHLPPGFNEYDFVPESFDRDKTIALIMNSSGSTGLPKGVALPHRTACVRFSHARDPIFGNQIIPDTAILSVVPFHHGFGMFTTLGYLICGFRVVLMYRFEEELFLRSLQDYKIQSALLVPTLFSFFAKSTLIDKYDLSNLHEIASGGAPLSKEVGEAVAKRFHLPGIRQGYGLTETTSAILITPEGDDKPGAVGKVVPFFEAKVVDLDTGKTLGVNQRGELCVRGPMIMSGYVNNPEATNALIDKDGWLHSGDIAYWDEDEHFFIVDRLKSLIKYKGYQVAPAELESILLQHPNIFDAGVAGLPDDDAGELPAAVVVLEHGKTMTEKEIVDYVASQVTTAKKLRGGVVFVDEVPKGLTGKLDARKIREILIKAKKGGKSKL
# APP 5'UTR act – activates APP 5'UTR luciferase reporter. SH-SY5Y APP 5'UTR luciferase reporter, luminescence; zero percent = DMSO vehicle wells. activation, % at 2 µM. 190,000 compounds, 1% hits. AID 1276;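 active means activation above a set limit, based on mean plus 3 SD of controls, cut at about 140% in these data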
# Pf gametocyte – kills late stage P. falciparum gametocytes | inhibition, % at 10.9 µM | 150,000 compounds, 0.065% hits | P. falciparum stage V gametocytes, ATP luminescence, 24 h;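 active means inhibition above the mean plus 3 SD of compounds within the control limits, set per campaign, cut at about 38% in these data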;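 further: 0% = DMSO wells and 100% = medium only without gametocytes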
# FLuc act counter – firefly luciferase counter-screen for stimulation assays; P08659; 200,000 tested, under 10 active; AID 1027; ATPlite luciferase biochemical, luminescence, 10 min; 0 = ATP-free wells, 1 = DMSO control; activation factor at 10 µM;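 active means luciferase activation factor, scaled between plate controls, of at least 2 with compound at 10 µM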
#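 Material: Luciferase/luciferin reagent mix; Doses: test compounds dosed from 2 mM stocks in 100% DMSO; Schedule: 10 min incubation after luciferase reagent addition, room temperature; Measured by: luminescence from luciferase reaction; Read-out: luminescence gain marking luciferase activators.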
# * = called active by the depositor; / = no result shown.
SMILES,STAT1 act,NF-kB expr up,FLuc inh counter,APP 5'UTR act,Pf gametocyte,FLuc act counter
O=C(/C=C/c1ccccc1)NC1CCSC1=O (centres undefined),110,1.8,9,9,-6,0.9
Cc1ccc(C=C2C(=O)c3ccccc3C2=O)s1,111,1.2,75*,26,/,0.3
Cc1cc(NC(=O)/C=C/c2ccccc2)no1,130*,3.2,32,73,-4,0.7
CCCNC(=S)N1CCC(C(=O)c2ccc(OC)cc2)CC1,104,0.86,-6,-60,8,1.1
COCCNC(=O)c1cccc(OC2CCN(Cc3ccc(F)cc3OC)CC2)c1,/,/,/,/,29,/
COc1ccc(N(C(C)=O)c2nc(C)cc(C)c2C#N)c(OC)c1,100,1.1,-6,-17,0,1.1
Cc1ccccc1C(=O)NC(C)c1ccc2c(c1)CCCC2 (centres undefined),94,0.96,-4,3,/,1
C/C(=N\NC(=O)c1cccc(F)c1)c1cccc(NC(=O)c2ccc(F)cc2)c1,107,1.2,2,-2,/,1
Cc1ccccc1-n1nnnc1SCC(=O)NCC1CCCO1 (centres undefined),95,1.1,-3,-17,-15,1
Fc1cccc2sc(Nc3nnc(-c4ccccc4)o3)nc12,112,2.5,77*,56,16,0.2
Cc1c(/C=C/C(=O)c2ccc(C(C)C)cc2)cnn1C,114,1.9,58*,44,-38,0.4
O=C(C[n+]1ccc(C(=O)N/N=C/c2ccc(Cl)cc2Cl)cc1)c1ccccc1,99,1.2,-1,-13,/,1
Cc1ccc(OCc2nc(-c3ccccn3)no2)cc1,127,5.1*,33,139*,-23,0.7
CCN(CC)S(=O)(=O)c1cc(NC(=O)c2ccc(Br)s2)ccc1C,138*,1.2,13,34,-3,0.9
COc1ccc(/C(C)=N/N2C(=O)c3ccccc3NC2c2ccc(O)c(OC)c2)cc1 (centres undefined),112,1.4,27,26,/,0.7
Cc1ccsc1C1Nc2ccccc2-c2nc3ccccc3n21 (centres undefined),129*,1.2,0,34,3,1
O=S(=O)(Nc1cc(Sc2cccc3cccnc23)c(O)c2ccccc12)c1ccc(F)cc1,141*,0.27,-5,-78,6,1
COc1cc(SC)ccc1C(=O)Nc1ccccc1,135*,3.7*,-3,58,-11,1
CNCCCOc1ccc2c(c1)CCC2,113,0.79,-2,16,18,1
Nc1nc2ccccc2n1C(=O)CCc1ccccc1,136*,2.6,17,49,18,0.8
CCOC(=O)C1CCN(C(=O)c2cccnc2Oc2ccc(Cl)cc2)CC1,/,/,/,/,-2,/
COc1ccc(C2C(=O)c3ccccc3C2=O)cc1OC,112,1.8,82*,11,-10,0.2
COc1ccc2nc(SCC(=O)N3CCCCC3)c(C#N)cc2c1,131*,1.5,0,15,21,1
Cc1cccc(-n2ncc3c(N4CC(C)CC(C)C4)ncnc32)c1 (centres undefined),133*,2.3,19,/,/,0.8
COc1ccc(NC2=C(Cl)C(=O)N(CCc3ccccc3)C2=O)cc1,142*,2.8,2,87,17,1
SMILES,STAT1 act,NF-kB expr up,FLuc inh counter,APP 5'UTR act,Pf gametocyte,FLuc act counter
Cc1cc2nc3c(c(=O)n2[nH]1)CCCC3,101,1.2,-6,6,/,1.1
Cc1ccc2c(CC(=O)N3CCc4ccccc43)coc2c1,138*,2.7,34,119,24,0.7
Cc1ccccc1NC(=O)N1c2ccccc2CC1C (centres undefined),113,1.4,0,-5,10,1
CCc1nnc(NC(=O)c2csc3c2CCC(C)C3)s1 (centres undefined),97,1.1,-5,145*,/,1.1
CN(C)c1ccc(/C=C/c2nc3ccccc3s2)cc1,17,0.6,93*,14,/,0.1
COc1cc(CNc2ccc(CNc3ncn[nH]3)cc2)ccc1OCc1ccccc1,129*,1.3,1,7,13,1
CCCCc1c(C)c(C#N)c2[nH]c3ccccc3n2c1=O,83,0.48,-4,7,/,1
O=C(N/N=C/c1ccc(Sc2nc3ccccc3s2)c([N+](=O)[O-])c1)c1ccccn1,98,1.1,-9,-3,/,1.1
Cn1c(-c2ccc(N)cc2)nc2ccccc21,109,2,19,47,/,0.8
O=C(CN1C(=O)c2ccccc2C1=O)c1ccccc1,109,1.3,1,16,-8,1
COc1ccc(-c2ccc3ccccc3n2)cc1,78,10*,72*,206*,-11,0.3
O=C(Nc1ccc(Cl)cc1)N1CCc2ccccc2C1,139*,2.9,12,44,/,0.9
CC(=O)N1CCC(c2c[nH]c3ccccc23)CC1,/,/,/,/,4,/
CCOc1ccc(/C=N/NC(=O)c2ccc(Cn3cc([N+](=O)[O-])cn3)o2)cc1,114,1.5,50,16,/,0.5
O=C1c2ccccc2C(=O)C1c1ccc2ccccc2n1,125,1.2,91*,129,-10,0.1
C=CCc1cccc(/C=N/NC(=O)C(C)Nc2ccc(C)cc2)c1O (centres undefined),94,0.69,-11,-33,-10,1.1
Cc1nnc(NC(=O)c2ccco2)s1,103,1.2,-2,5,/,1
c1cn2cc(CSC3CCCCC3)nc2s1,134*,2.7,9,99,/,0.9
Cc1cccc(NC(=O)c2n[nH]c([N+](=O)[O-])c2Br)c1C,123,4.1*,37,132,2,0.6
COCn1c(-c2ccc(OC)cc2)nc2ccccc21,129*,2.7,76*,118,/,0.2
COc1ccc(C(=O)c2c[nH]c3ccccc23)cc1,134*,3.5*,64*,96,-15,0.4
CCCn1nnc(NC(=O)c2ccc(OCC)c(Cl)c2)n1,94,1.2,10,14,-13,0.9
Cc1ccc(-c2noc(-c3ccoc3C)n2)cc1,154*,2.5,35,92,0,0.7
Cc1ccc2oc(-c3ccc(C)c(NC(=O)Cc4cccs4)c3)nc2c1,114,1.1,8,11,/,0.9
O=C(NC(=S)Nc1cccnc1Cl)c1ccco1,115,1,58*,7,25,0.4
SMILES,STAT1 act,NF-kB expr up,FLuc inh counter,APP 5'UTR act,Pf gametocyte,FLuc act counter
CCS(=O)(=O)n1nc(-c2ccccc2)cc1N,106,1.1,0,11,/,1
N#Cc1cccc(Oc2ccc(-c3cnc4ccccc4n3)cc2)c1C#N,101,1.2,-5,-6,/,1.1
Cc1ccc(/C=N\Nc2nc3ccc(Cl)cc3[nH]2)o1,136*,3.7*,26,73,/,0.7
O=C(N/N=C/c1cccs1)c1ccccn1,121,2.4,51*,123,/,0.5
CCOC(=O)C1=C(CSc2nc(-c3ccccc3)ccc2C#N)OC(N)=C(C#N)C1c1cccnc1 (centres undefined),107,3.8*,-6,43,/,1.1
CC(C)C(=O)Nc1nc2ccc(S(C)(=O)=O)cc2s1,103,1.7,0,-6,-19,1

# Source: PubChem BioAssay (several laboratories)
